The text below walks through data of ChEMBL document CHEMBL4406881, “Design, synthesis and biological evaluation of benzoylacrylic acid shikonin ester derivatives as irreversible dual inhibitors of tubulin and EGFR” (Bioorg Med Chem, 2019).

One series relates to MCF7. In words: Antiproliferative activity against human MCF7 cells assessed as reduction in cell viability after 24 hrs by MTT assay. It is filed as functional, cell-based. The following applies: MCF7, 24 h. The method, boiled down:
(§1)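 MTT colorimetric assay. Cells in log phase in medium with 10% FBS were seeded at 10⁴ cells/well and left overnight at 37 °C, 5% CO₂ to reattach. Compounds were added at 0.1, 1, 10 and 100 μM in 10% FBS for 24 h. IC50 reported as mean ± SD of three independent experiments.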

In another series the test system is HeLa. Kind of series: Antiproliferative activity against human HeLa cells assessed as reduction in cell viability after 24 hrs by MTT assay. It is filed as functional, cell-based. The method, boiled down:
as §1
On the technique in general: Formazan colour is commonly taken as a measure of viable cells.

The target in series [1] is T1, Epidermal growth factor receptor (Homo sapiens, UniProt P00533). In words: Inhibition of C-terminal His-tagged N-terminal GST-tagged human EGFR (668 to 1210 residues) expressed in baculovirus infected Sf9 cells after 30 mins in presence of gamma-[32p-ATP] binding assay.
T1 sequence (P00533 whole entry, the tested form may be a part): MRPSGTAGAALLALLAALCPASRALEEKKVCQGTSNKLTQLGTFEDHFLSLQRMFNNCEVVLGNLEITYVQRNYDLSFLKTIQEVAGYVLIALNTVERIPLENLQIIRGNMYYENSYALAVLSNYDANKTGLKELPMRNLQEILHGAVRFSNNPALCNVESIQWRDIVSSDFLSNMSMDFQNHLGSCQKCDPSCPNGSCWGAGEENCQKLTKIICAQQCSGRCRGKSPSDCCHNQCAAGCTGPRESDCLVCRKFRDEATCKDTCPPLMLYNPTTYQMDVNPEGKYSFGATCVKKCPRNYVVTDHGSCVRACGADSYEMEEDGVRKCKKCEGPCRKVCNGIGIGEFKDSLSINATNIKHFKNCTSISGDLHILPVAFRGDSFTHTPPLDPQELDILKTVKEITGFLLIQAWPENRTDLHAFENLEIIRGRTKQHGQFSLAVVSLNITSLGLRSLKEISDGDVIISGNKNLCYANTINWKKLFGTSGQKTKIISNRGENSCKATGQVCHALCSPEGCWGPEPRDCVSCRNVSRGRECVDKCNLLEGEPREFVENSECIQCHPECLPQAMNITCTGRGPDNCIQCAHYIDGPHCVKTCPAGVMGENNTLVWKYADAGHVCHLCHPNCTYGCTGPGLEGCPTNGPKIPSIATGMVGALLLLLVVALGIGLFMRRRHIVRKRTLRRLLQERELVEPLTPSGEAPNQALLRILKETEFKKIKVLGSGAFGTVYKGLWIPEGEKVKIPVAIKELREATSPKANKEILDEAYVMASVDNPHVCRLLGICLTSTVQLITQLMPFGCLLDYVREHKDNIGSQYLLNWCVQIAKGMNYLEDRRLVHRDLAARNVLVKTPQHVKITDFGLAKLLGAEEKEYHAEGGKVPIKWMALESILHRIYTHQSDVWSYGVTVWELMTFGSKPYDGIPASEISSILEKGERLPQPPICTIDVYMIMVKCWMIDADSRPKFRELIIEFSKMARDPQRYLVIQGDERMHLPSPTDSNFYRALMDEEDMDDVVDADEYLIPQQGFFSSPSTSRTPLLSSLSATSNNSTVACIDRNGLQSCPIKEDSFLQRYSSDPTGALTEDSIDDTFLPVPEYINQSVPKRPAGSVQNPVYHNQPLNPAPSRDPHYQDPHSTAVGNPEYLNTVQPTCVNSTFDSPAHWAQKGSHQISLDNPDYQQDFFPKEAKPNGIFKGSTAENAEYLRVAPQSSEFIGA
Series [2] has as its system A549. Kind of series: Antiproliferative activity against human A549 cells assessed as reduction in cell viability after 24 hrs by MTT assay. The following applies: A549, 24 h. It is filed as functional, cell-based.
A short description of series [3]: Cytotoxicity against human LO2 cells assessed as reduction in cell viability after 24 hrs by MTT assay. It is filed as cell-based, L02. The method, boiled down:
as §1

For another series, the system named is NCI-H460. Kind of series: Antiproliferative activity against human H460 cells assessed as reduction in cell viability after 24 hrs by MTT assay. The following applies: NCI-H460, 24 h. It is filed as functional, cell-based. The essentials:
as §1

In another series the test system is NCI-H1975. In words: Antiproliferative activity against human NCI-H1975 cells assessed as reduction in cell viability after 24 hrs by MTT assay. It is filed as functional, cell-based. The following applies: NCI-H1975, 24 h. The essentials: as §1
A short description of series [4]: Toxicity in ip dosed Balb/c mouse xenografted with human A549 cells assessed as reduction in body weight at 2 mg/kg, ip administered once every two days for 32 days and measured for every 2 days. It is filed as organism-based. The note with it: in vivo. The method, boiled down: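 Female BALB/c nude mice (5-6 weeks) received 6×10^6 A549 cells s.c. in the flank. After two weeks (tumours ~90 mm³) they were split into 5 groups (n = 8). Dosing was 2 or 4 mg/kg, dissolved in DMSO, i.p. once every two days for 16 doses; DMSO vehicle served as control. Body weight and tumour volume (L×S²/2) were recorded every two days; mice were killed at day 32.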
(A xenograft is tissue or cells of one species grown in another, often human tumour cells in immunodeficient mice.)

Series [5] concerns the target T1, Epidermal growth factor receptor. In words: Potency index, ratio of shi-konin IC50 to compound IC50 for inhibition of C-terminal His-tagged N-terminal GST-tagged human EGFR (668 to 1210 residues) expressed in baculovirus infected Sf9 cells after 30 mins in presence of gamma-[32p-ATP] binding assay.
A further series has as its target Tubulin (Homo sapiens) (UniProt P68371+Q9H4B7+P0DPH7+P68366+Q13509+Q71U36+P04350+Q3ZCM7+P07437+P68363+Q9BQE3+Q6PEY2+Q13885+Q9BVA1+Q9BUF5). In words: Inhibition of microtubule polymerization in human A549 cells assessed as polymerized tubulin expression at 1 uM after 24 hrs by immuno blot analysis. It is filed as cell-based.
For series [6], the system named is A549. Kind of series: Induction of apoptosis in human A549 cells assessed as high mitochondrial membrane potential after 20 mins by JC-1 staining-based flow cytometric analysis (reference value: 90.6%). It is filed as functional. For orientation: A flow cytometer gives signals particle by particle.
For series [7], the system named is A549. Kind of series: Induction of apoptosis in human A549 cells assessed as low mitochondrial membrane potential after 20 mins by JC-1 staining-based flow cytometric analysis (reference value: 6.3%). It is filed as functional.

As for `CC(C)=CC[C@@H](OC(=O)/C=C\C(=O)c1ccc(C)cc1Cl)C1=CC(=O)c2c(O)ccc(O)c2C1=O`, the IC50 in the series on MCF7 came to 6.63 µM; in the series with HeLa, 10.1 µM; in [1], 0.105 µM; with A549 [2], 6.23 µM; in the series with NCI-H460, 8.16 µM; in the series on NCI-H1975, 9.56 µM. Further, the CC50 at 24 h in series [3] is greater than 100 µM.
Consider `CC(C)=CC[C@@H](OC(=O)/C=C\C(=O)c1ccc(Cl)cc1)C1=CC(=O)c2c(O)ccc(O)c2C1=O`, for which the IC50 in the series on MCF7 turned out to be 9.62 µM; in the series with HeLa, 11.4 µM; in series [1], 0.0325 µM; with A549 [2], 8.52 µM; in the series with NCI-H460 it was 11.7 µM; in the series on NCI-H1975, 11.8 µM. In series [3], the CC50 at 24 h is greater than 100 µM.
Take `CCc1ccc(C(=O)/C=C\C(=O)O[C@H](CC=C(C)C)C2=CC(=O)c3c(O)ccc(O)c3C2=O)cc1`: the IC50 in the series with MCF7 amounted to 9.37 µM; with HeLa, 15.2 µM; in series [1] it was 0.0508 µM; in the series on A549 [2], 14.5 µM; with NCI-H460 it was 16.4 µM; with NCI-H1975 it was 12.4 µM. Besides, the CC50 at 24 h in series [3] stood at 92.4 µM.
Take `CC(C)=CC[C@@H](OC(=O)/C=C\C(=O)c1cc(C)ccc1C)C1=CC(=O)c2c(O)ccc(O)c2C1=O`: the concentration for half-maximal inhibition (IC50) in the series with MCF7 is 5.28 µM; in the series with HeLa, 10.2 µM; in [1], greater than 0.15 µM; in the series on A549 [2] it was 13.1 µM; in the series on NCI-H460, 13.2 µM; in the series with NCI-H1975 it was 10.2 µM. Moreover, in series [3], the CC50 at 24 h is 78.1 µM.
With `CC(C)=CC[C@@H](O)C1=CC(=O)c2c(O)ccc(O)c2C1=O` [SHIKONIN], the half-maximal inhibitory concentration (IC50) in the series with MCF7 stood at 9.55 µM; with HeLa, 7.84 µM; in [1] it was 0.139 µM; in the series with A549 [2] it was 6.13 µM; with NCI-H460, 5.04 µM; with NCI-H1975, 4.28 µM. In addition, the CC50 at 24 h in series [3] is 12.2 µM. Besides, the Activity result in series [4] is “Toxic”.
`CN(C)C/C=C/C(=O)Nc1cc2c(Nc3ccc(F)c(Cl)c3)ncnc2cc1O[C@H]1CCOC1` [AFATINIB]: the IC50 in the series on MCF7 was determined as 7.62 µM; in the series on HeLa, 6.39 µM; in the series on NCI-H460 it was 6.14 µM; in the series with NCI-H1975, 5.55 µM. The CC50 at 24 h in series [3] turned out to be 25.3 µM.
In the case of `CC(C)=CC[C@@H](OC(=O)/C=C\C(=O)c1cc(F)ccc1C)C1=CC(=O)c2c(O)ccc(O)c2C1=O`, the IC50 worked out at 10.1 µM with MCF7; 14.2 µM with HeLa; 0.0234 µM in series [1]; 13.4 µM with A549 [2]; 8.35 µM with NCI-H460; 7.26 µM in the series with NCI-H1975. Also, the CC50 at 24 h in [3] came out at 93.5 µM. The Ratio IC50 in series [5] worked out at 6.
Turning to `CC(C)=CC[C@@H](OC(=O)/C=C\C(=O)c1ccc(C)cc1C)C1=CC(=O)c2c(O)ccc(O)c2C1=O`, the IC50 in the series on MCF7 was 7.89 µM; in the series on HeLa, 18.6 µM; in series [1], greater than 0.15 µM; with A549 [2] it was 10.2 µM; with NCI-H460, 9.17 µM; with NCI-H1975, 16.6 µM. In addition, the CC50 at 24 h in series [3] was greater than 100 µM.
On to `CC(C)=CC[C@@H](OC(=O)/C=C\C(=O)c1ccc(C)cc1F)C1=CC(=O)c2c(O)ccc(O)c2C1=O`, for which the IC50 with MCF7 amounted to 6.64 µM; with HeLa it was 15.1 µM; in [1], 0.12 µM; with A549 [2], 12.6 µM; in the series on NCI-H460, 13.6 µM; in the series with NCI-H1975, 9.56 µM. In addition, the CC50 at 24 h in [3] was greater than 100 µM.
Regarding `CC(=O)O[C@H]1C(=O)[C@@]2(C)[C@H]([C@H](OC(=O)c3ccccc3)[C@]3(O)C[C@H](OC(=O)[C@H](O)[C@@H](NC(=O)c4ccccc4)c4ccccc4)C(C)=C1C3(C)C)[C@]1(OC(C)=O)CO[C@@H]1C[C@@H]2O`, the fold change (FC) on Tubulin (Homo sapiens) amounted to 0.82.
For the compound `CC(C)=CC[C@@H](OC(=O)/C=C\C(=O)c1ccc(C)c(Br)c1)C1=CC(=O)c2c(O)ccc(O)c2C1=O`, the IC50 was 14.3 µM in the series on MCF7; 17.2 µM in the series on HeLa; greater than 0.15 µM in series [1]; 15.4 µM in the series with A549 [2]; 4.21 µM in the series with NCI-H460; 22.5 µM in the series with NCI-H1975. The CC50 at 24 h in [3] is greater than 100 µM.
Regarding `CC(C)=CC[C@@H](OC(=O)/C=C\C(=O)c1cc(Cl)ccc1C)C1=CC(=O)c2c(O)ccc(O)c2C1=O`, the IC50 amounted to 18.6 µM in the series with MCF7; 9.34 µM in the series with HeLa; 0.146 µM in series [1]; 13.2 µM in the series with A549 [2]; 10.3 µM in the series on NCI-H460; 18.3 µM with NCI-H1975. In addition, the CC50 at 24 h in [3] stood at 83.3 µM.
Regarding `CC(C)=CC[C@@H](OC(=O)/C=C\C(=O)c1ccc(C)c(C)c1)C1=CC(=O)c2c(O)ccc(O)c2C1=O`, the IC50 in the series on MCF7 was determined as 14.3 µM; with HeLa it was 10.1 µM; in series [1], 0.119 µM; in the series with A549 [2] it was 9.12 µM; with NCI-H460 it was 11.3 µM; with NCI-H1975, 15.7 µM. The CC50 at 24 h in series [3] is 88.4 µM.
Take `CC(C)=CC[C@@H](OC(=O)/C=C\C(=O)c1ccccc1)C1=CC(=O)c2c(O)ccc(O)c2C1=O`: the IC50 in the series with MCF7 was 19.4 µM; in the series on HeLa, 17.6 µM; in series [1], greater than 0.15 µM; with A549 [2], 7.51 µM; with NCI-H460 it was 4.59 µM; in the series on NCI-H1975 it was 10.3 µM. Further, the CC50 at 24 h in series [3] was greater than 100 µM.
Regarding `N#CC(C#N)=NNc1cccc(Cl)c1` [CARBONYL CYANIDE M-CHLOROPHENYLHYDRAZONE], the Activity in the series on A549 [6] is reported as 26.5%; with A549 [7], 67.9%.
For `CC(C)=CC[C@@H](OC(=O)/C=C\C(=O)c1ccc(C)c(F)c1)C1=CC(=O)c2c(O)ccc(O)c2C1=O`, the IC50 was determined as 7.68 µM in the series with MCF7; 8.27 µM in the series with HeLa; 0.107 µM in series [1]; 9.39 µM with A549 [2]; 10.1 µM with NCI-H460; 7.25 µM in the series on NCI-H1975. In series [3], the CC50 at 24 h is greater than 100 µM.
For the compound `CC(C)=CC[C@@H](OC(=O)/C=C\C(=O)c1ccc(C)cc1)C1=CC(=O)c2c(O)ccc(O)c2C1=O`, the IC50 was 9.14 µM with MCF7; 8.96 µM with HeLa; 0.0452 µM in series [1]; 9.72 µM in the series with A549 [2]; 11.4 µM in the series on NCI-H460; 10.2 µM in the series on NCI-H1975. The CC50 at 24 h in [3] was determined as 64.2 µM.
Take `CC(C)=CC[C@@H](OC(=O)/C=C\C(=O)c1ccc(Br)cc1)C1=CC(=O)c2c(O)ccc(O)c2C1=O`: the IC50 is 9.31 µM in the series on MCF7; 8.02 µM in the series on HeLa; 0.12 µM in series [1]; 9.19 µM in the series with A549 [2]; 6.51 µM in the series with NCI-H460; 13.3 µM with NCI-H1975. Also, the CC50 at 24 h in [3] was greater than 100 µM.

Usually IC50 stands for the midpoint of a concentration-inhibition curve. As usually defined, the CC50 is the concentration at which the toxic effect on the cells reaches its halfway point.
